In ChEMBL document CHEMBL4732169, “Design and synthesis of mycobacterial pks13 inhibitors: Conformationally rigid tetracyclic molecules” (Eur J Med Chem, 2021):
In brackets after ≈: the same amount, converted by molar mass.

How the values were obtained:
[1] = system: Mycobacterium tuberculosis; assay: Antitubercular activity against drug susceptible Mycobacterium tuberculosis V4207 by MABA assay; assay type: functional
Method in brief: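 Microplate alamar blue assay (MABA) against each Mtb strain, either H37Rv or a clinical isolate (drug-susceptible, MDR or XDR). MIC taken as the lowest concentration giving at least 90% reduction of the bacterial growth signal. Each value is the average of three individual measurements.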

[2] = system: Mycobacterium tuberculosis; assay: Antitubercular activity against Mycobacterium tuberculosis H37Rv assessed as bacterial growth inhibition incubated for 4 days by MABA assay; assay type: functional; conditions: time 4 day
[3] = system: Vero; assay: Cytotoxicity against African green monkey Vero cells incubated for 72 hrs in DEME medium; assay type: cell-based; conditions: Chlorocebus sabaeus
[4] = Selective index, ratio of CC50 for African green monkey Vero cells to IC50 for Mycobacterium tuberculosis H37Rv
Method in brief: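 Vero (African green monkey kidney) cytotoxicity measured by alamar blue assay to give IC50. SI calculated as IC50(Vero)/MIC(H37Rv).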

[5] = system: Staphylococcus aureus; assay: Antibacterial activity against Staphylococcus aureus Newman assessed as inhibition of bacterial growth measured after 18 hrs by two fold serial dilution method; assay type: functional
Method in brief: (§1)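 Bacteria grown overnight at 37 °C in TSB without antibiotics. Compound in DMSO was serially diluted two-fold to final […] and mixed with an equal volume of bacteria. MIC was read after 18 h at 37 °C; three experiments per condition.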

[6] = system: Bacillus subtilis; assay: Antibacterial activity against Bacillus subtilis168 assessed as inhibition of bacterial growth measured after 18 hrs by two fold serial dilution method; assay type: functional; conditions: subsp. subtilis str. 168; method in brief: as §1
[7] = system: Escherichia coli; assay: Antibacterial activity against Escherichia coli AB1157 assessed as inhibition of bacterial growth measured after 18 hrs by two fold serial dilution method; assay type: functional; method in brief: as §1
[8] = system: Escherichia coli; assay: Antibacterial activity against Escherichia coli DH5-alpha assessed as inhibition of bacterial growth measured after 18 hrs by two fold serial dilution method; assay type: functional; method in brief: as §1
[9] = system: Mycobacterium tuberculosis; assay: Binding affinity to wild type Mycobacterium tuberculosis Pks13-TE expressed in Escherichia coli BL21(DE3)pLysS assessed as change in melting temperature at protein to compound molar ratio of 1:5 incubated for 30 mins by nanoDSF assay
Method in brief: (§2)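 Recombinant N-Mbp-His-tagged Pks13-TE domain of Mtb Pks13 (Rv3800c), expressed in E. coli BL21(DE3)pLysS after 0.5 mM IPTG induction and purified to >95%. Protein was incubated with compound (stock in DMSO) in 100 mM NaCl, 20 mM Tris-HCl pH 8.0 for 30 min, with a DMSO blank. nanoDSF ramp 30–90 °C at 2 °C/min, read as the F350/F330 ratio. Tm shift averaged from three measurements.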

[10] = system: Mycobacterium tuberculosis; assay: Binding affinity to wild type Mycobacterium tuberculosis Pks13-TE expressed in Escherichia coli BL21(DE3)pLysS assessed as change in melting temperature at protein to compound molar ratio of 1:10 incubated for 30 mins by nanoDSF assay; method in brief: as §2
[11] = system: Mycobacterium tuberculosis; assay: Inhibition of Mycobacterium tuberculosis Pks13-TE using 4-MUH as substrate by measuring fluorescence product for every 10 mins for 60 mins
Method in brief: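 Pks13-TE thioesterase activity measured with the fluorogenic substrate 4-methylumbelliferyl heptanoate at 20 µM final, in 0.1 M Tris-HCl pH 7.0. Compound was serially diluted from 20 µM down to about 0.0195 µM, or DMSO was added. Points were run in triplicate and averaged to build concentration-response curves for IC50.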

[12] = system: Mycobacterium tuberculosis; assay: Potency index, ratio of MIC for TAM16 to MICfor test compound for antitubercular activity against Mycobacterium tuberculosis H37Rv assessed as bacterial growth inhibition incubated for 4 days by MABA assay; assay type: functional; conditions: time 4 day

## NNC(=O)c1ccncc1 [ISONIAZID]
[1]
  MIC=<90: 0.04 µg/mL (≈ 0.292 µM)

## O=c1[nH]c2cc(Br)ccc2c2oc3ccc(O)c(CN4CCCCC4)c3c12
[2]
  MIC=<90: 0.5 µg/mL (≈ 1.17 µM)
[3]
  IC50: 64 µg/mL (≈ 150 µM)
[4]
  Ratio CC50/IC50: 128

## C[C@H]1COc2c(N3CCN(C)CC3)c(F)cc3c(=O)c(C(=O)O)cn1c23.C[C@H]1COc2c(N3CCN(C)CC3)c(F)cc3c(=O)c(C(=O)O)cn1c23.O [LEVOFLOXACIN]
[1]
  MIC=<90: 0.125 µg/mL

## CCNC(=O)c1c(-c2ccccc2)oc2ccc(O)c(CN3CCCCC3)c12
[2]
  MIC=<90: 4 µg/mL (≈ 10.6 µM)

## CN[C@H](CC(C)C)C(=O)N[C@H]1C(=O)N[C@@H](CC(N)=O)C(=O)N[C@H]2C(=O)N[C@H]3C(=O)N[C@H](C(=O)N[C@H](C(=O)O)c4cc(O)cc(O)c4-c4cc3ccc4O)[C@H](O)c3ccc(c(Cl)c3)Oc3cc2cc(c3O[C@@H]2O[C@H](CO)[C@@H](O)[C@H](O)[C@H]2O[C@H]2C[C@](C)(N)[C@H](O)[C@H](C)O2)Oc2ccc(cc2Cl)[C@H]1O [VANCOMYCIN]
[5]
  MIC: 0.39 µg/mL (≈ 0.269 µM)
[6]
  MIC: > 25 µg/mL
[7]
  MIC: > 25 µg/mL
[8]
  MIC: > 25 µg/mL

## CCOC(=O)c1c(-c2ccccc2)sc2ccc(O)c(CN3CCCCC3)c12
[2]
  MIC=<90: 16 µg/mL (≈ 40.5 µM)
[9]
  ΔTm: 3.2 °C
[10]
  ΔTm: 3.3 °C

## COc1ccc2[nH]c(=O)c3c(oc4ccc(O)c(CN5CCCCC5)c43)c2c1
[2]
  MIC=<90: 4 µg/mL (≈ 10.6 µM)

## CCOC(=O)c1c(-c2ccccc2)[nH]c2ccc(O)c(CN3CCCCC3)c12
[2]
  MIC=<90: >32 µg/mL

## CCNC(=O)c1c(-c2ccc(F)cc2)oc2ccc(O)c(CN3CCCCC3)c12
[2]
  MIC=<90: 4 µg/mL (≈ 10.1 µM)

## CO[C@H]1/C=C/O[C@@]2(C)Oc3c(C)c(O)c4c(O)c(c(/C=N/N5CCN(C)CC5)c(O)c4c3C2=O)NC(=O)/C(C)=C\C=C\[C@H](C)[C@H](O)[C@@H](C)[C@@H](O)[C@@H](C)[C@H](OC(C)=O)[C@@H]1C [RIFAMPIN]
[1]
  MIC=<90: 0.0625 µg/mL (≈ 0.0759 µM)

## CCNC(=O)c1c(-c2ccc(OC)cc2)oc2ccc(O)c(CN3CCCCC3)c12
[2]
  MIC=<90: 2 µg/mL (≈ 4.9 µM)

## O=c1[nH]c2cc(O)ccc2c2oc3ccc(O)c(CN4CCCCC4)c3c12
[2]
  MIC=<90: 0.0313 µg/mL (≈ 0.0859 µM)
[1]
  MIC=<90: 0.0313 µg/mL (≈ 0.0859 µM)
[3]
  IC50: 4 µg/mL (≈ 11 µM)
[4]
  Ratio CC50/IC50: 64
[5]
  MIC: > 25 µg/mL
[6]
  MIC: > 25 µg/mL
[7]
  MIC: > 25 µg/mL
[8]
  MIC: > 25 µg/mL
[9]
  ΔTm: 7.5 °C
[10]
  ΔTm: 9.4 °C
[11]
  INH: 0.58 µM

## COc1ccc2oc3c4ccccc4oc(=O)c3c2c1C(=O)N1CCCCC1
[2]
  MIC=<90: >64 µg/mL

## COc1cc2c(cc1C(=O)N1CCCCC1)oc1c3ccccc3oc(=O)c21
[2]
  MIC=<90: >64 µg/mL

## O=c1[nH]c2cc(F)ccc2c2oc3ccc(O)c(CN4CCCCC4)c3c12
[2]
  MIC=<90: 0.5 µg/mL (≈ 1.36 µM)
[3]
  IC50: 16 µg/mL (≈ 43.7 µM)
[4]
  Ratio CC50/IC50: 32

## O=c1oc2ccccc2c2oc3ccc(O)c(CN4CCCCC4)c3c12
[2]
  MIC=<90: 0.125 µg/mL (≈ 0.358 µM)

## NC[C@H]1O[C@H](O[C@H]2[C@H](O)[C@@H](O[C@H]3O[C@H](CO)[C@@H](O)[C@H](N)[C@H]3O)[C@H](N)C[C@@H]2N)[C@H](O)[C@@H](O)[C@@H]1O [KANAMYCIN]
[1]
  MIC=<90: 2 µg/mL (≈ 4.13 µM)
[5]
  MIC: 2.34 µg/mL (≈ 4.83 µM)
[6]
  MIC: 9.39 µg/mL (≈ 19.4 µM)
[7]
  MIC: 9.39 µg/mL (≈ 19.4 µM)
[8]
  MIC: 2.34 µg/mL (≈ 4.83 µM)

## CCOC(=O)c1c(-c2ccccc2)oc2ccc(OC)c(C(=O)N3CCCCC3)c12
[2]
  MIC=<90: >64 µg/mL

## CCOC(=O)c1c(-c2ccccc2)oc2cc(C(=O)N3CCCCC3)c(OC)cc12
[2]
  MIC=<90: >64 µg/mL

## O=c1oc2ccccc2c2[nH]c3ccc(O)c(CN4CCCCC4)c3c12
[2]
  MIC=<90: 32 µg/mL (≈ 91.8 µM)
[9]
  ΔTm: 0.8 °C
[10]
  ΔTm: 3.1 °C

## CCOC(=O)c1c(-c2ccccc2)oc2cc(Br)c(O)c(CN3CCCCC3)c12
[2]
  MIC=<90: 32 µg/mL (≈ 69.8 µM)

## CCOC(=O)c1c(-c2ccccc2)oc2ccc(O)c(CN3CCCCC3)c12
[2]
  MIC=<90: 2 µg/mL (≈ 5.27 µM)
[11]
  INH: 4.6 µM

## O=c1[nH]c2c(Cl)cccc2c2oc3ccc(O)c(CN4CCCCC4)c3c12
[2]
  MIC=<90: 1 µg/mL (≈ 2.61 µM)

## O=c1[nH]c2ccc(Cl)cc2c2oc3ccc(O)c(CN4CCCCC4)c3c12
[2]
  MIC=<90: 1 µg/mL (≈ 2.61 µM)

## O=c1[nH]c2ccc(O)cc2c2oc3ccc(O)c(CN4CCCCC4)c3c12
[2]
  MIC=<90: 1 µg/mL (≈ 2.74 µM)
[3]
  IC50: 16 µg/mL (≈ 43.9 µM)
[4]
  Ratio CC50/IC50: 16
[9]
  ΔTm: 7.4 °C
[10]
  ΔTm: 8.5 °C

## O=c1[nH]c2cc(Cl)ccc2c2oc3ccc(O)c(CN4CCCCC4)c3c12
[2]
  MIC=<90: 0.5 µg/mL (≈ 1.31 µM)
[3]
  IC50: 32 µg/mL (≈ 83.6 µM)
[4]
  Ratio CC50/IC50: 64

## O=c1oc2ccccc2c2sc3ccc(O)c(CN4CCCCC4)c3c12
[2]
  MIC=<90: 1 µg/mL (≈ 2.74 µM)
[9]
  ΔTm: 7.9 °C
[10]
  ΔTm: 9.1 °C

## CNC(=O)c1c(-c2ccc(O)cc2)oc2ccc(O)c(CN3CCCCC3)c12
[2]
  MIC=<90: 0.0313 µg/mL (≈ 0.0823 µM)

## O=c1[nH]c2c(F)cccc2c2oc3ccc(O)c(CN4CCCCC4)c3c12
[2]
  MIC=<90: 0.5 µg/mL (≈ 1.36 µM)

## CC1COc2c(N3CCN(C)CC3)c(F)cc3c(=O)c(C(=O)O)cn1c23 (stereo not drawn) [OFLOXACIN]
[1]
  MIC=<90: 0.5 µg/mL (≈ 1.38 µM)

## CN(C)[C@@H]1C(O)=C(C(N)=O)C(=O)[C@@]2(O)C(O)=C3C(=O)c4c(O)cccc4[C@@](C)(O)[C@H]3C[C@@H]12 [TETRACYCLINE]
[5]
  MIC: 0.2 µg/mL (≈ 0.45 µM)
[6]
  MIC: > 25 µg/mL
[7]
  MIC: 1.56 µg/mL (≈ 3.51 µM)
[8]
  MIC: 0.78 µg/mL (≈ 1.76 µM)

## COc1ccc2c(c1)[nH]c(=O)c1c2oc2ccc(O)c(CN3CCCCC3)c21
[2]
  MIC=<90: 0.25 µg/mL (≈ 0.661 µM)
[3]
  IC50: 64 µg/mL (≈ 169 µM)
[4]
  Ratio CC50/IC50: 256
[9]
  ΔTm: 8.7 °C
[10]
  ΔTm: 9 °C

## O=c1[nH]c2ccc(F)cc2c2oc3ccc(O)c(CN4CCCCC4)c3c12
[2]
  MIC=<90: 1 µg/mL (≈ 2.73 µM)
[3]
  IC50: 16 µg/mL (≈ 43.7 µM)
[4]
  Ratio CC50/IC50: 16

## O=c1oc2ccccc2c2oc3cc(Br)c(O)c(CN4CCCCC4)c3c12
[2]
  MIC=<90: >64 µg/mL

## O=c1[nH]c2ccc(Br)cc2c2oc3ccc(O)c(CN4CCCCC4)c3c12
[2]
  MIC=<90: 32 µg/mL (≈ 74.9 µM)

## O=c1oc2cc(O)ccc2c2oc3ccc(O)c(CN4CCCCC4)c3c12
[2]
  MIC=<90: 0.0039 µg/mL (≈ 0.0107 µM)
[12]
  Ratio: 8

## O=c1[nH]c2ccccc2c2oc3ccc(O)c(CN4CCCCC4)c3c12
[2]
  MIC=<90: 0.25 µg/mL (≈ 0.718 µM)
[9]
  ΔTm: 9.6 °C
[10]
  ΔTm: 10.2 °C
